From PubChem BioAssay come the findings set out here.

Assay [1] can be described thus: inhibitors of TNFa-induced NFkB p65 translocation, primary screen, imaging, HUVEC, MLSMR starter and 10KST1 sets (AID 438).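 Further: compound added about 3h40 before a 20 min TNFalpha stimulation.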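 On inhibition: signal is the nuclear over cytoplasmic p65 intensity ratio per well.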 Particulars: HUVEC TNFa-induced p65 nuclear translocation; cell count: measured here: nuclei count (cytotoxicity indicator), at 2.08 µM; inhibition: at 2 µM, stronger effect = higher value, 0% TNFa-plus-vehicle, 100% no-TNFa wells.
Assay [2] is described as follows: inhibitors of mutant huntingtin aggregation, primary screen, imaging, exon1htt(103Q)mCFP cells, high-content imaging (AID 483;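 active means visual image review flags a hit and inhibition of aggregation exceeds 20%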;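 further: compound exposure lasted 3 days before fixation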;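 on nuclei count: percent of the per-plate median nuclei count of sample wells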). Particulars: exon1htt(103Q)mCFP cell line, aggregate imaging, at 2 µM; inhibition of aggregation: stronger effect = higher value; nuclei count: measured here: cell count, toxicity.
Assay [3] can be described thus: inhibitors of E-selectin induction by TNFa, primary screen, imaging, HUVEC, immunofluorescence, MLSMR starter and 10KST1 sets (AID 487;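 active means visually confirmed hit in the image check and inhibition above 20%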;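 on inhibition: signal is fraction of cell area covered by stained E-selectin grains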;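 on nuclei count: 100% = median nuclei count of all wells on the same plate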). To be noted: HUVEC TNFalpha-induced E-selectin immunofluorescence imaging, at 2 µM; inhibition: stronger effect = higher value; nuclei count: measured here: cell number, toxicity.
Assay [4] addresses Voltage-gated potassium channel subunit beta-2 (Rattus norvegicus) (UniProt P62483). In words: KvBeta enzyme negative modulators, primary screen, biochemical, NADPH fluorescence (AID 622;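 active means fluorescence slope higher than the sample average by over 3 SD, cut at about -0.22 in these data, passing the limit was not always enough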;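 further: slope of raw intensity against log time taken from 70 to 1610 s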). To be noted: recombinant KvBeta, 4-cyanobenzaldehyde reduction, at 10 µM, stronger effect = higher value.
Assay [5] has the same target. As to the kind of experiment: KvBeta positive modulators, primary screen, biochemical, NADPH fluorescence (AID 623;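 active means NADPH fluorescence slope more negative than the mean of all samples by about 3 SD, 99.7% confidence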;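 further: fluorescence intensity change per second fitted from 20 to 320 s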). Particulars: Recombinant KvBeta, NADPH fluorescence decrease slope, 10 min; at 10 µM; stronger effect = lower value.
For assay [6], the target named is Muscarinic acetylcholine receptor M4 (Homo sapiens) (UniProt P08173). In words: compounds altering M4/GIRK thallium flux, either direction, primary screen, M4 allosteric agonist project, cell-based, HEK293 M4/GIRK, BTC-AM (AID 625;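 active means fluorescence slope after compound addition differing from the mean of all tested samples at 99.7% confidence, mostly higher but some lower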;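 further: thallium influx through GIRK channels coupled to M4 in HEK293 cells with BTC-AM dye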). Particulars: at 10 µM, actives lie on both sides. A digest of the protocol: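 Assay system: HEK293 cells with M4 receptor and GIRK channels / Controls: carbachol and DMSO controls / Schedule: 1 h dye loading, 2 min kinetic read / Technique: kinetic fluorescence with BTC-AM dye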
Sequence of Muscarinic acetylcholine receptor M4 (Homo sapiens) (P08173 whole entry, looked up): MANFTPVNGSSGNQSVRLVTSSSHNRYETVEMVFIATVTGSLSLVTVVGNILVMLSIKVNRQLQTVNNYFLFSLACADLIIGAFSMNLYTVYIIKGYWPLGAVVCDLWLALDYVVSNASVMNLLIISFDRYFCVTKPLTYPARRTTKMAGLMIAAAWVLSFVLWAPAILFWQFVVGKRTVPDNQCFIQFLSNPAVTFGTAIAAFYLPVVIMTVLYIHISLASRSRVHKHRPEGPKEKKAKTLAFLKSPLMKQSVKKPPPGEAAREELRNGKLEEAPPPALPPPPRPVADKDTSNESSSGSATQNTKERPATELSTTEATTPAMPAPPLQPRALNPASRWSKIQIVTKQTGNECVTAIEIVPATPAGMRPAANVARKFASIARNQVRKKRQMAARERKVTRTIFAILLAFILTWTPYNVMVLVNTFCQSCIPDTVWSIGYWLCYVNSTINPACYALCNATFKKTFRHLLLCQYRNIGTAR

Assay [7] can be described thus: inhibitors of Sendai virus-induced IRF3 signaling, primary screen, TLR/RLR signaling modifier project, cell-based, Sendai virus stimulus, luciferase, 10K MLSCN set (AID 602276;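 active means inhibition at or above 50% at 10 µM; inactive means inhibition below 50%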;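 further: firefly luciferase from ISG56 promoter only with Renilla not read in this screen; 0% = Sendai virus plus DMSO and 100% = medium plus DMSO without virus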). To be noted: HEK293 RL24 IRF3 luciferase reporter, at 10 µM, stronger effect = higher value. (In a reporter assay the amount or activity of a reporter protein is the signal.)
Assay [8] in a line: inhibitors of poly I:C-induced TLR3 signaling, primary screen, cell-based, poly I:C stimulus, luciferase, 10K MLSCN set (AID 602277;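 active means inhibition of the reporter signal at or above 50%; inactive means inhibition below 50%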). To be noted: HEK293-TLR3 RL24 IRF3 luciferase reporter, at 10 µM, stronger effect = higher value.

Each structure is given as a SMILES string. Calls of active or inactive are those of the source.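 How the source made its calls, unless noted: active means inhibition above 20% together with a positive visual image hit; inconclusive means visual image hit but inhibition not above 20%; inactive means no visual image hit.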

Sequence of Voltage-gated potassium channel subunit beta-2 (Rattus norvegicus) (P62483 whole entry, looked up): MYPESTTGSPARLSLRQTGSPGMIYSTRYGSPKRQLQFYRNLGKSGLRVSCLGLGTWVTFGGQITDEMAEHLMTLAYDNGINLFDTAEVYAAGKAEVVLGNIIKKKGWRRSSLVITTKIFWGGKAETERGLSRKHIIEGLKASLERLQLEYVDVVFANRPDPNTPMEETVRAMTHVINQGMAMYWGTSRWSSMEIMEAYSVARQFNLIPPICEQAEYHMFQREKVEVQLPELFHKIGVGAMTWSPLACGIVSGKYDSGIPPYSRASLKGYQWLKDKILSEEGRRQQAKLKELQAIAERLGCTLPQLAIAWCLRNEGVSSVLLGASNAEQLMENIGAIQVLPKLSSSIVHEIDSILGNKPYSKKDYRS

`Cc1cc(C)n(Cc2nc3ccccc3n2C)n1`: the cell count in assay [1] worked out at 451. The inhibition – broadly, the change of the read-out against control, counted positive when it falls – was 7% (inactive) in assay [1], -24.9% (inactive) in assay [3], 4.33% (inactive) in assay [7] and 36.3% (inactive) in assay [8]. Further, in assay [2], the inhibition of aggregation is 4% (inactive). For the same compound, the nuclei count in assay [2] stood at 100%; in assay [3], 119%. Also, the fluorescence slope in assay [4] was -0.577 (inactive); in assay [6], 0.0071 (inactive). Besides, the NADPH fluorescence slope in assay [5] is -3.2e-05 (inactive).
In the case of `O=C(Nc1ccc2oc(-c3ccncc3)nc2c1)c1cccs1`, in assay [1], the cell count worked out at 159. Also, the inhibition in assay [1] was 108% (active); in assay [3], 14.7% (inactive); in assay [7] it was -55.9% (inactive); in assay [8], -120% (inactive). Further, the inhibition of aggregation in assay [2] is -8.6% (inactive). The figures for the nuclei count in assay [2] and in assay [3] were 103% and 113%, respectively. The values for the fluorescence slope in assay [4] and in assay [6] were -0.346 (inactive) and 0.00345 (inactive), respectively. Besides, the NADPH fluorescence slope in assay [5] is -0.000115 (inactive).
Take `Cc1cc(NC(=O)CCC(=O)N(CCc2ccccc2)C(C(=O)NC2CCCC2)c2ccco2)no1` (centres undefined): in assay [1], the cell count was 592. Further, the inhibition in assay [1] is -7.5% (inactive); in assay [3] it was 6.8% (inactive); in assay [7] it was 4.62% (inactive); in assay [8] it was 19.1% (inactive). Further, the inhibition of aggregation in assay [2] was -11.5% (inactive). Moreover, the nuclei count was 102% in assay [2] and 101% in assay [3]. Also, the fluorescence slope is -0.483 (inactive) in assay [4] and 0.00558 (inactive) in assay [6]. The NADPH fluorescence slope in assay [5] was 0.000137 (inactive).
`Cc1ccc(S(=O)(=O)CCc2nnc(NC(=O)c3cnccn3)s2)cc1`: the cell count in assay [1] was found to be 578. The inhibition was -46.9% (inactive) in assay [1], -82.9% (inactive) in assay [3], 10.8% (inactive) in assay [7] and 22.5% (inactive) in assay [8]. For the same compound, in assay [2], the inhibition of aggregation is -22.9% (inactive). Further, the nuclei count in assay [2] was determined as 116%; in assay [3] it was 117%. The figures for the fluorescence slope in assay [4] and in assay [6] were -0.407 (inactive) and 0.00653 (inactive), respectively. Moreover, in assay [5], the NADPH fluorescence slope was -8.1e-06 (inactive).
As for `CCCC(CCC)n1[nH]c(=O)c2c(C)cc(C)nc21`, the cell count in assay [1] stood at 357. For the same compound, the inhibition is 3.8% (inactive) in assay [1], -29.5% (inactive) in assay [3], 3.13% (inactive) in assay [7] and 4.22% (inactive) in assay [8]. Further, in assay [2], the inhibition of aggregation was 7.5% (inactive). Besides, the nuclei count in assay [2] came to 105%; in assay [3] it was 114%. The fluorescence slope in assay [4] is -0.47 (inactive); in assay [6], 0.00554 (inactive). In addition, the NADPH fluorescence slope in assay [5] is 3.6e-05 (inactive).
As for `COc1ccccc1-n1cnc(N)c1C(C)=O`, the cell count in assay [1] turned out to be 675. The inhibition was -9.1% (inactive) in assay [1], -12.3% (inactive) in assay [3], 6.44% (inactive) in assay [7] and 5.79% (inactive) in assay [8]. Moreover, in assay [2], the inhibition of aggregation is -12.9% (inactive). In addition, the nuclei count in assay [2] is 105%; in assay [3], 110%. The fluorescence slope is -0.586 (inactive) in assay [4] and 0.00353 (inactive) in assay [6]. Also, the NADPH fluorescence slope in assay [5] is -5.1e-05 (inactive).
Regarding `Cc1n[nH]c(C)c1S(=O)(=O)N1CCCCCC1`, the cell count in assay [1] is 355. For the same compound, the inhibition in assay [1] is 1.8% (inactive); in assay [3], -12.3% (inactive); in assay [7], 1.38% (inactive); in assay [8], 25% (inactive). The inhibition of aggregation in assay [2] was -0.3% (inactive). The figures for the nuclei count in assay [2] and in assay [3] were 99.2% and 110%, respectively. In addition, the fluorescence slope was -0.488 (inactive) in assay [4] and 0.00614 (inactive) in assay [6]. The NADPH fluorescence slope in assay [5] was 1.3e-05 (inactive).
In the case of `COc1cc(OC)cc(C(=O)NCCN2CCOCC2)c1`, the cell count in assay [1] turned out to be 633. Moreover, the inhibition in assay [1] was -11.2% (inactive); in assay [3], -24.5% (inactive); in assay [7] it was 7.36% (inactive); in assay [8] it was 9.91% (inactive). Besides, in assay [2], the inhibition of aggregation was -0.4% (inactive). The results for the nuclei count in assay [2] and in assay [3] were 94.3% and 108%, respectively. For the same compound, the fluorescence slope was -0.573 (inactive) in assay [4] and 0.00526 (inactive) in assay [6]. Also, the NADPH fluorescence slope in assay [5] is 1.5e-05 (inactive).
For `CCOC(=O)c1ccc(NC(=O)CCNc2c(N3CCCC3)c(=O)c2=O)cc1`, the cell count in assay [1] amounted to 266. Moreover, the inhibition in assay [1] was 0% (inactive); in assay [3] it was -20.2% (inactive); in assay [7] it was 4.44% (inactive); in assay [8], 10.6% (inactive). Moreover, the inhibition of aggregation in assay [2] was 26.6% (inactive). Further, the nuclei count was 70.7% in assay [2] and 117% in assay [3]. Also, the results for the fluorescence slope in assay [4] and in assay [6] were -0.609 (inactive) and 0.00478 (inactive), respectively. Further, the NADPH fluorescence slope in assay [5] is 5.7e-06 (inactive).
As to `O=C(CCCn1ncn2c(cc3occc32)c1=O)N1CCc2ccccc2C1`, the cell count in assay [1] worked out at 363. Besides, the inhibition is -0.7% (inactive) in assay [1], -81.7% (inactive) in assay [3], 8.38% (inactive) in assay [7] and 8.89% (inactive) in assay [8]. Further, the inhibition of aggregation in assay [2] was 4.2% (inactive). For the same compound, the results for the nuclei count in assay [2] and in assay [3] were 93.3% and 101%, respectively. The fluorescence slope is -0.484 (inactive) in assay [4] and 0.00605 (inactive) in assay [6]. In addition, the NADPH fluorescence slope in assay [5] was -0.00018 (inactive).
As for `COc1ccccc1C(=O)N1CCNC(=O)C1CC(=O)Nc1ccc(Cl)cc1` (centres undefined), the cell count in assay [1] was determined as 469. In addition, the inhibition was 1.3% (inactive) in assay [1], -302% (inactive) in assay [3], 18.2% (inactive) in assay [7] and 28.3% (inactive) in assay [8]. Further, in assay [2], the inhibition of aggregation was 9.7% (inactive). Further, the nuclei count in assay [2] worked out at 105%; in assay [3] it was 123%. The fluorescence slope in assay [4] is -0.565 (inactive); in assay [6] it was 0.00504 (inactive). In assay [5], the NADPH fluorescence slope was -2.7e-05 (inactive).
As for `CCOC(=O)c1cccc(NC(=O)CCn2nnc3ccccc32)c1`, the cell count in assay [1] came out at 341. Also, the inhibition in assay [1] was 1.2% (inactive); in assay [3] it was -4.7% (inactive); in assay [7], 18.4% (inactive); in assay [8], 8.84% (inactive). For the same compound, the inhibition of aggregation in assay [2] is 4.8% (inactive). Besides, the nuclei count in assay [2] was found to be 112%; in assay [3] it was 118%. The fluorescence slope in assay [4] is -0.457 (inactive); in assay [6] it was 0.00454 (inactive). Further, the NADPH fluorescence slope in assay [5] is -2.8e-05 (inactive).
For the compound `Cc1ccc(-n2nc(C(=O)N3CCN(C)CC3)c3c4ccccc4n(C)c3c2=O)cc1`, the cell count in assay [1] was 264. For the same compound, the inhibition in assay [1] is 5.9% (inactive); in assay [3], -38.3% (inactive); in assay [7] it was 19.7% (inactive); in assay [8], 35.7% (inactive). Moreover, the inhibition of aggregation in assay [2] was -10.3% (inactive). Also, the nuclei count in assay [2] is 90.9%; in assay [3] it was 119%. Besides, the results for the fluorescence slope in assay [4] and in assay [6] were -0.523 (inactive) and 0.00583 (inactive), respectively. Moreover, the NADPH fluorescence slope in assay [5] was -2e-05 (inactive).
On to `CN(C=O)CP(=O)(O)CCN1CCCC1=O`, for which the cell count in assay [1] was 447. Besides, the inhibition is 7% (inactive) in assay [1], 27% (inactive) in assay [3], 14.6% (inactive) in assay [7] and 25.4% (inactive) in assay [8]. Moreover, the inhibition of aggregation in assay [2] was 19.4% (inactive). The results for the nuclei count in assay [2] and in assay [3] were 90.6% and 106%, respectively. Also, the fluorescence slope in assay [4] is -0.589 (inactive); in assay [6] it was 0.00412 (inactive). Further, the NADPH fluorescence slope in assay [5] was -5.8e-05 (inactive).
